Test results from ChEMBL document CHEMBL4017482, “4-Connected azabicyclo[5.3.0]decane Smac mimetics-Zn2+ chelators as dual action antitumoral agents” (Bioorg Med Chem Lett, 2017).
Active and inactive are the calls of the source. The calls are words filed in the database; no cut-off is given here.

Experiments:
[1] = system: MDA-MB-453; assay: Induction of apoptosis in smac mimetic-resistant human MDA-MB-453 cells assessed as increase in cleaved PARP level at 5 uM measured after 24 hrs by Western blot analysis; assay type: functional, cell-based
[2] = molecular target: E3 ubiquitin-protein ligase XIAP (Homo sapiens) (UniProt P98170); assay: Induction of XIAP degradation in smac mimetic-sensitive human MDA-MB-231 cells at 5 uM measured after 24 hrs by Western blot analysis
[3] = system: MDA-MB-231; assay: Cytotoxicity against human smac mimetic-sensitive human MDA-MB-231 cells after 24 hrs by CellTiter-Glo assay; details: MDA-MB-231, 24 h
[4] = system: MDA-MB-231; assay: Induction of apoptosis in smac mimetic-sensitive human MDA-MB-231 cells assessed as increase in cleaved PARP level at 5 uM measured after 24 hrs by Western blot analysis; assay type: functional, cell-based
[5] = system: MDA-MB-231; assay: Induction of apoptosis in smac mimetic-sensitive human MDA-MB-231 cells assessed as increase in cleaved casapse-3 at 5 uM measured after 24 hrs by Western blot analysis; assay type: functional, cell-based
[6] = Metal chelating activity of compound assessed as 1:1 stoichiometry for compound-Zn2+ complex at 50 uM measured after 15 mins by spectrofluorimetric method; assay type: functional
Method in brief: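 Compounds were titrated with Zn2+, and chelation was followed by fluorescence spectroscopy.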

[7] = system: MDA-MB-453; assay: Cytotoxicity against human smac mimetic-sensitive human MDA-MB-453 cells after 24 hrs by CellTiter-Glo assay; details: MDA-MB-453, 24 h
[8] = system: MDA-MB-453; assay: Induction of apoptosis in smac mimetic-resistant human MDA-MB-453 cells assessed as increase in cleaved casapse-3 at 5 uM measured after 24 hrs by Western blot analysis; assay type: functional, cell-based
[9] = molecular target: E3 ubiquitin-protein ligase XIAP (Homo sapiens) (UniProt P98170); assay: Induction of XIAP degradation in smac mimetic-resistant human MDA-MB-453 cells at 5 uM measured after 24 hrs by Western blot analysis

Chain of E3 ubiquitin-protein ligase XIAP (Homo sapiens) (P98170 whole entry): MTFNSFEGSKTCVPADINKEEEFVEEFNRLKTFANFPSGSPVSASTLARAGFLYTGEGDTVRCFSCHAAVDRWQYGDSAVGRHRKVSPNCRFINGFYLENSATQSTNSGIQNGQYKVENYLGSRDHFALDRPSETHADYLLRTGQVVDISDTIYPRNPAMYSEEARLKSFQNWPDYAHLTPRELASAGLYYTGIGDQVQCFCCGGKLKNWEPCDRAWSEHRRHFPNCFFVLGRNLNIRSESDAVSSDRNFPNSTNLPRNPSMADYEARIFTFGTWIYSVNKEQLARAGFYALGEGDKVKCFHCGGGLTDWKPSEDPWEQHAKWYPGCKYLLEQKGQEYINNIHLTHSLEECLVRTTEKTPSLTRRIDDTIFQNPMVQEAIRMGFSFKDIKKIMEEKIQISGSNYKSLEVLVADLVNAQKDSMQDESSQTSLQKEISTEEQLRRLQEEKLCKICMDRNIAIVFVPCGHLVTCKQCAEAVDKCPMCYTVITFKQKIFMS

SMILES	Activity [2]	Activity [9]	Activity [1]	IC50 [3]	Activity [4]	Activity [5]	Activity [6]	IC50 [7]	Activity [8]
CC[C@H](NC)C(=O)N[C@@H]1C(=O)N2[C@@H](CC[C@@H]1CNC(=O)CN(Cc1ccccn1)Cc1ccccn1)CC[C@H]2C(=O)NC(c1ccccc1)c1ccccc1	inactive	–	inactive	6.5 µM	Active	Active	Active	> 25 µM	inactive
CC[C@H](NC)C(=O)N[C@@H]1C(=O)N2[C@@H](CC[C@@H]1CNC(=O)c1ccccc1)CC[C@H]2C(=O)N[C@H](C(=O)NCCN(Cc1ccccn1)Cc1ccccn1)c1ccccc1	inactive	inactive	–	–	–	–	–	–	–
CC[C@H](NC)C(=O)N[C@@H]1C(=O)N2[C@@H](CC[C@@H]1CNC(=O)COCCOCCNC(=O)CN(Cc1ccccn1)Cc1ccccn1)CC[C@H]2C(=O)NC(c1ccccc1)c1ccccc1	inactive	Active	inactive	> 25 µM	inactive	inactive	Active	> 25 µM	inactive
CC[C@H](NC)C(=O)N[C@@H]1C(=O)N2[C@@H](CC[C@@H]1CNC(=O)CCNC(=O)CN(Cc1ccccn1)Cc1ccccn1)CC[C@H]2C(=O)NC(c1ccccc1)c1ccccc1	inactive	–	inactive	> 25 µM	inactive	inactive	Active	> 25 µM	inactive

Now from value to compound, other results behind:

Activity [2]	Activity [9]	SMILES	Activity [1]	IC50 [3]	Activity [4]	Activity [5]	Activity [6]	IC50 [7]	Activity [8]
Active	inactive	CC[C@H](NC)C(=O)N[C@@H]1C(=O)N2[C@@H](CC[C@@H]1CNC(=O)CCCCCCCCCCNC(=O)CN(Cc1ccccn1)Cc1ccccn1)CC[C@H]2C(=O)NC(c1ccccc1)c1ccccc1	inactive	0.97 µM	Active	Active	Active	> 25 µM	inactive
inactive	inactive	CC[C@H](NC)C(=O)N[C@@H]1C(=O)N2[C@@H](CC[C@@H]1CNC(=O)c1ccccc1)CC[C@H]2C(=O)NC(c1ccccc1)c1ccccc1	–	4.1 µM	Active	Active	–	> 25 µM	–
